Here are results for two molecules from PMC6039199 (Clinical and Translational Science, 2018).

For data set [1] the following is noted: dose range of 0.5–300 mg, fasting state; cited from earlier work.
The conditions of data set [2]: ref data on file; cited from earlier work.
The format of data set [3] is in vivo, human. As to conditions: for AUCinf(dn), adjusted least squares geometric mean: N = 8, mixed-effects model; for t1/2 / half-life: arithmetic mean ± SD. A digest of the protocol:
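In period 1, after an overnight fast of at least 8 h, subjects received 15 mg oral unlabeled drug. A 100 μg 14C i.v. microdose (~400 nCi) was infused over ~5 min, ending 1 h post oral dose. Plasma 14C drug was measured by HPLC-AMS and unlabeled drug by HPLC-MS/MS (LLOQ 0.5 ng/mL). Noncompartmental AUClast used linear-log trapezoids and AUCinf = AUClast + Clast*/kel, normalized to the actual dose. F = ratio of adjusted geometric means, from a mixed-effects model on ln AUCinf with 90% CI.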

For another data set, the system named is Caco‐2 cells. As to conditions: cited from earlier work.
Data set [4] is classed as in vivo, human. Conditions: for 14C_Total(dn) (14C_Total in dpm/radioactivity dose in dpm), geometric mean: N = 6; for 14C-Total urinary excretion: mean (%CV). A digest of the protocol: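 Period 1 was the i.v. 14C microdose. In period 2, after at least 11 days washout and a fast of at least 8 h, subjects took 15 mg oral unlabeled drug (three 5-mg tablets), then a 100 μg oral 14C solution (~400 nCi) with ~240 mL water. Urine 0–96 h was assayed for 14C by AMS, summed as concentration × volume, then normalized to the administered dpm. That dose came from LSC of the solution and syringe weight. Fa = oral/i.v. geometric mean ratio, plus a mixed-effects model using all data.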

For data set [5] the following is noted: dogs; cited from earlier work.
Data set [6] in a line: Safety and tolerability assessments in the microtracer study. As to conditions: for Adverse events: N = 8. Type of data set: in vivo, human. The method, boiled down:
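Eight healthy adult men, fasted at least 8 h overnight, received the test compound orally plus an i.v. 14C microtracer (period 1), then oral unlabeled drug plus oral 14C microtracer (period 2). Monitoring covered adverse events, vital signs, ECGs and laboratory tests from screening through the study. A telephone follow-up for adverse events was made 14 ± 3 days after the last dose.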

The conditions of data set [7]: rats; cited from earlier work.
The conditions of data set [8]: cited from earlier work.
[9] abbreviates: 15 mg oral unlabeled, dose-normalized to 1 mg, geometric mean (geometric %CV).
[10] abbreviates: 100 μg i.v. 14C, geometric mean (geometric %CV).

One may read the CL/F as clearance divided by bioavailability, as obtained after extravascular dosing. Broadly, the Vd is the apparent volume that relates the amount in the body to the concentration in plasma or blood. For orientation: clearance means the volume of plasma or blood freed of the substance per unit of time. Read a low clearance as inefficient removal. As a reminder, the half-life is the time in which the quantity being followed falls by half. Lower therefore signals fast loss. Usually AUC(0-inf) stands for total exposure, with the tail of the curve extrapolated. Read a low AUC(0-inf) as low exposure. In general, AUC(0-t) refers to exposure summed from dosing to a finite time, without extrapolation to infinity. As usually defined, the Vd/F is the volume of distribution divided by bioavailability.

Values joined by “and” are separate entries in the source; they are usually repeats but may differ in a detail not shown here. Identical values can stand only once. “Also recorded” adds a separate entry of the source. Like-named read-outs stand apart in the source and are kept apart here. Marks after values point to notes of the source that are not given here.

Regarding `CCOc1ccc(Cc2cc([C@]34OC[C@](CO)(O3)[C@@H](O)[C@H](O)[C@H]4O)ccc2Cl)cc1` [ertugliflozin], in data set [1], the “Dose proportionality in exposure (AUC and Cmax)” value is reported as “dose proportionality in exposure”. Also, in [2], the Solubility classification result is “highly soluble” and the “Solubility of 15 mg in 250 mL aqueous media” value is “completely soluble”. Besides, the “AUCinf(dn), adjusted least squares geometric mean” value in data set [3] (15 mg oral unlabeled (Test)) worked out at 93.16 ng·h/mL/mg. Moreover, in [3] (15 mg oral unlabeled, HPLC-MS/MS, LLOQ 0.5 ng/mL), the “Time quantifiable in plasma postdose” value stood at 72 h. In data set [3] (15 mg oral unlabeled, listed as Unlabeled ertugliflozin), this molecule gave a t1/2 of 14.04 ± 2.17 h. In data set [3] (setting [9]), the “AUCinf(dn)” value is 93.16 (13) ng·h/mL/mg and the “Cmax(dn)” value is given as 17.09 (14) ng/mL/mg. The CL/F in [3] (15 mg oral unlabeled, geometric mean (geometric %CV)) came to 178.7 mL/min. The Permeability classification entry in data set [3] (based on F and Fa ∼100%) is recorded as “highly permeable”. For the same molecule, in data set [3] (human, plasma, iv, 100 ug), the Vd was determined as 85.5 L and the clearance was 187 mL/min. Also, in [3] (human, plasma, iv, 100 ug, t1/2, 100 μg i.v. 14C), the half-life was 8.1 h. Moreover, in data set [3] (human, plasma, po, 15 mg), the total exposure AUC(0-inf) came out at 1400 ng·h/mL, the AUC(0-t) is 1380 ng·h/mL, the Cmax came to 256 ng/mL and the Vd/F stood at 215 L. For the same molecule, the half-life in data set [3] (human, plasma, po, 15 mg, t1/2, 15 mg oral unlabeled) is 14 h. For the same molecule, the “Absolute oral bioavailability F: Ratio (Test/Reference) of adjusted means” value in [3] (oral 15 mg vs i.v. 14C 100 μg, fasted, N = 8) was 105% and 104.73%. Further, in the data set on Caco‐2 cells (Caco-2), the BA/AB ratio is 2.1. Moreover, the Permeability coefficient with Caco‐2 cells (apical (A) to basolateral (B) direction) is 4.1 ×10⁻⁶ cm/s. In addition, in [4] (all available data (N = 8 oral; N = 6 i.v.)), the “Fraction absorbed Fa: geometric mean ratio (90% CI), mixed-effects model” value was 110%. In addition, the Oral absorption entry in data set [4] (fasted conditions) was “complete; also recorded: completely absorbed”. Besides, in data set [4] (oral (Test, period 2), urine 0–96 h), the “14C_Total(dn) (14C_Total in dpm/radioactivity dose in dpm), geometric mean” value was 0.432. Further, the “Fraction absorbed Fa: ratio (Test/Reference) of geometric means” value in data set [4] (six subjects with complete urine data for both treatments, fasted) was 111% and 110.71%. For the same molecule, the “Estimated Fa” value in [5] was ~100%. In addition, the Tolerability entry in data set [6] (following i.v. and oral administration, healthy men) was “well tolerated”. In addition, the Adverse events entry in data set [6] (period 1 (i.v. administration)) was “Three subjects experienced three AEs (back pain and two episodes of headache)”. Moreover, the Adverse events result in data set [6] (period 2 (oral administration)) is on record as “one subject experienced one AE (nasal congestion)”. Besides, the “Estimated Fa” value in [7] was ~75%. Also, the Principal biotransformation pathway entry in [8] (humans) is “glucuronidation”. For the same molecule, the “Renal excretion of unchanged ertugliflozin” value in [8] (single 25-mg oral 14C dose, healthy male subjects) was 1.5%. For the same molecule, the “Human fraction of dose absorbed (Fa) from mean urinary 14C recovery” value in data set [8] (single 25-mg oral 14C dose) is recorded as “at least 50%”.
As to ^14C‐ertugliflozin, the “AUCinf(dn), adjusted least squares geometric mean” value in [3] (100 μg i.v. 14C (Reference)) came out at 88.96 ng·h/mL/mg. For the same molecule, the AUCinf in data set [3] (100 μg i.v. 14C microdose, period 1, N = 8, geometric mean (geometric %CV)) is given as 8.477 (15) ng·h/mL. Further, the “Time quantifiable in plasma postdose” value in [3] (100 μg i.v. 14C microdose, HPLC-AMS, LLOQ 20.4 pg/mL) is recorded as ~24 h. In addition, in [3] (100 μg i.v. 14C, 5-min infusion, relative to infusion start, median (range)), the Tmax is on record as 0.083 (0.083–0.100) h. The t1/2 in data set [3] (100 μg i.v. 14C) worked out at 8.098 ± 2.248 h. Besides, the “Cmax(dn)” value in data set [3] (100 μg i.v. 14C, dose-normalized to 1 mg, geometric mean (geometric %CV)) is reported as 89.34 ^b (32) ng/mL/mg. In addition, in [3] (setting [10]), the AUClast was 7.859 (14) ng·h/mL, the CL is 187.2 (15) mL/min, the Cmax was 8.514 (32) ng/mL and the Vss is 85.53 (15) L. The “14C_Total(dn) (14C_Total in dpm/radioactivity dose in dpm), geometric mean” value in data set [4] (i.v. 100 μg 14C (Reference, period 1), urine) was 0.390. In [4] (i.v. 100 μg 14C, period 1, N = 6), the 14C-Total urinary excretion is 319,000 (19) dpm and 319,000 dpm. In addition, in data set [4] (i.v. administration), the “Total 14C in urine as percent of administered dose (% 14C_Total)” value came to 39%. Moreover, the 14C-Total urinary excretion in data set [4] (oral 100 μg 14C, period 2, N = 8) is 320,400 (10) dpm and 320,400 dpm. Moreover, the “Total 14C in urine as percent of administered dose (% 14C_Total)” value in data set [4] (oral administration) was determined as 44%.
